Reference: ChEMBL document CHEMBL3352815, “Indolinone based LRRK2 kinase inhibitors with a key hydrogen bond” (Bioorg Med Chem Lett, 2014)

Assays:
[1] = molecular target: T1, Leucine-rich repeat serine/threonine-protein kinase 2 (Homo sapiens, UniProt Q5S007); assay: Inhibition of recombinant LRRK2 (unknown origin) using gamma-32P-ATP assessed as LRRKtide substrate phosphorylation level at 10 uM by autoradiography; design: scale not given: the % may be the effect or the level left
In short: (§1)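 In vitro LRRK2 kinase activity assay with a peptide substrate. Compound was tested at two concentrations, 10 and 1. Read-out is residual LRRK2 kinase activity, given as percent relative to control.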

[2] = molecular target: T1, Leucine-rich repeat serine/threonine-protein kinase 2; assay: Inhibition of recombinant LRRK2 (unknown origin) using gamma-32P-ATP assessed as LRRKtide substrate phosphorylation level at 1 uM by autoradiography; design: scale not given: the % may be the effect or the level left; in short: as §1
[3] = molecular target: T1, Leucine-rich repeat serine/threonine-protein kinase 2; assay: Inhibition of recombinant LRRK2 (unknown origin) using gamma-32P-ATP assessed as LRRKtide substrate phosphorylation level by autoradiography
Danio rerio [4] = species on record: Danio rerio; assay: Toxicity in zebrafish embryo assessed as crooked tails at 5 to 10 uM after 24 hrs; assay type: organism-based; conditions: in vivo
[5] = Toxicity in zebrafish embryo assessed as lethality at 20 to 30 uM after 24 hrs; assay type: organism-based, Danio rerio; conditions: in vivo, read-out: Activity
In short: (§2)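 Zebrafish embryos kept in E3 medium at 28 °C; compound added at 24 hpf, with 1% DMSO embryos as control. Concentrations from 1 to 100 µM. Lethality recorded over time through 120 hpf, with phenotype also compared at 96 hpf.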

[6] = molecular target: Glycogen synthase kinase-3 beta (Homo sapiens) (UniProt P49841); assay: Inhibition of human recombinant GSK3beta using CFFKNIVTPRTPPPSQGK-amide substrate after 90 mins incubation by LANCE method
[7] = molecular target: Interleukin-1 receptor-associated kinase 4 (Homo sapiens) (UniProt Q9NWZ3); assay: Inhibition of human recombinant IRAK4 expressed insect cells using Ulight-FLGFTYVAP substrate assessed as remaining enzyme activity at 1 uM after 90 mins relative to control
[8] = molecular target: Insulin receptor (Homo sapiens) (UniProt P06213); assay: Inhibition of human recombinant InsR using Ulight-Poly GAT[EAY(1:1:1)]n substrate assessed as remaining enzyme activity at 1 uM after 10 mins relative to control
[9] = molecular target: Vascular endothelial growth factor receptor 2 (Homo sapiens) (UniProt P35968); assay: Inhibition of human recombinant KDR kinase expressed Sf9 cells using Ulight-CAGAGAIETDKEYYTVKD substrate assessed as remaining enzyme activity at 1 uM after 60 mins relative to control
[10] = molecular target: Tyrosine-protein kinase Lck (Homo sapiens) (UniProt P06239); assay: Inhibition of human recombinant Lck kinase expressed insect cells using Ulight-Poly GAT[EAY(1:1:1)]n substrate assessed as remaining enzyme activity at 1 uM after 30 mins relative to control
[11] = molecular target: MAP kinase-activated protein kinase 2 (Homo sapiens) (UniProt P49137); assay: Inhibition of human recombinant MAPKAPK2 expressed Escherichia coli using CREBtide (CKRREILSRRPSYRK) substrate assessed as remaining enzyme activity at 1 uM after 15 mins relative to control
[12] = molecular target: MAP kinase-interacting serine/threonine-protein kinase 2 (Homo sapiens) (UniProt Q9HBH9); assay: Inhibition of human recombinant MNK2 expressed Sf21 cells using CREBtide (CKRREILSRRPSYRK) substrate assessed as remaining enzyme activity at 1 uM after 90 mins relative to control
[13] = molecular target: Serine/threonine-protein kinase 26 (Homo sapiens) (UniProt Q9P289); assay: Inhibition of human recombinant MST4 kinase using Ulight TM- PKC substrate assessed as remaining enzyme activity at 1 uM after 30 mins relative to control
[14] = molecular target: Serine/threonine-protein kinase Nek2 (Homo sapiens) (UniProt P51955); assay: Inhibition of human recombinant NEK2 expressed insect cells using Ulight-FLGFTYVAP substrate assessed as remaining enzyme activity at 1 uM after 60 mins relative to control
[15] = molecular target: 3-phosphoinositide-dependent protein kinase 1 (Homo sapiens) (UniProt O15530); assay: Inhibition of human recombinant PDK1 expressed insect cells using Ulight-FLGFTYVAP substrate assessed as remaining enzyme activity at 1 uM after 90 mins relative to control
[16] = molecular target: Serine/threonine-protein kinase PLK1 (Homo sapiens) (UniProt P53350); assay: Inhibition of human recombinant PLK1 using Ulight-FLGFTYVAP substrate assessed as remaining enzyme activity at 1 uM after 60 mins relative to control
[17] = molecular target: Rho-associated protein kinase 1 (Homo sapiens) (UniProt Q13464); assay: Inhibition of human recombinant ROCK1 using Ulight-RRRSLLE substrate assessed as remaining enzyme activity at 1 uM after 30 mins relative to control
[18] = molecular target: Serine/threonine-protein kinase Sgk1 (Homo sapiens) (UniProt O00141); assay: Inhibition of human recombinant SGK1 using Ulight-RRRSLLE substrate assessed as remaining enzyme activity at 1 uM after 30 mins relative to control
[19] = molecular target: Proto-oncogene tyrosine-protein kinase Src (Homo sapiens) (UniProt P12931); assay: Inhibition of human recombinant Src kinase expressed insect cells using Ulight-Poly GAT[EAY(1:1:1)]n substrate assessed as remaining enzyme activity at 1 uM after 10 mins relative to control
[20] = molecular target: Serine/threonine-protein kinase TAO2 (Homo sapiens) (UniProt Q9UL54); assay: Inhibition of human recombinant TAOK2 (TAO1) using Ulight-FLGFTYVAP substrate assessed as remaining enzyme activity at 1 uM after 60 mins relative to control
[21] = molecular target: High affinity nerve growth factor receptor (Homo sapiens) (UniProt P04629); assay: Inhibition of human recombinant TRKA expressed insect cells using Ulight-Poly GAT[EAY(1:1:1)]n substrate assessed as remaining enzyme activity at 1 uM after 10 mins relative to control
[22] = Toxicity in zebrafish embryo assessed as lethality at 30 uM after 120 hrs; assay type: organism-based, Danio rerio; conditions: in vivo, read-out: Activity; in short: as §2
Danio rerio [23] = species on record: Danio rerio; assay: Toxicity in zebrafish embryo at below 10 uM after 24 hrs; assay type: organism-based; conditions: in vivo
In short: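 Zebrafish embryos collected and kept in E3 medium at 28 °C. Compound added at 24 hpf, and phenotypes (growth, tail morphology) were compared at 96 hpf against control embryos in 1% DMSO. Lethality was followed over time up to 120 hpf across a concentration series.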

[24] = molecular target: Tyrosine-protein kinase ABL1 (Homo sapiens) (UniProt P00519); assay: Inhibition of human recombinant Abl kinase expressed insect cells using Ulight-TK peptide substrate assessed as remaining enzyme activity at 1 uM after 60 mins relative to control
[25] = molecular target: RAC-alpha serine/threonine-protein kinase (Homo sapiens) (UniProt P31749); assay: Inhibition of human recombinant Akt1/PKBalpha expressed insect cells using CKRREILSRRPSYRK substrate assessed as remaining enzyme activity at 1 uM after 60 mins relative to control
[26] = molecular target: Cyclin-dependent kinase 1/cyclin B1 (Homo sapiens) (UniProt P06493+P14635); assay: Inhibition of human recombinant CDC2/CDK1 (cycB) expressed insect cells using Ulight-CFFKNIVTPRTPPPSQGK-amide substrate assessed as remaining enzyme activity at 1 uM after 15 mins relative to control
[27] = molecular target: Cyclin-dependent kinase 2 (Homo sapiens) (UniProt P24941); assay: Inhibition of human recombinant CDK2 using Ulight-CFFKNIVTPRTPPPSQGK-amide substrate assessed as remaining enzyme activity at 1 uM after 30 mins relative to control
[28] = molecular target: Serine/threonine-protein kinase Chk1 (Homo sapiens) (UniProt O14757); assay: Inhibition of human recombinant CHK1 expressed insect cells using CREBtide (CKRREILSRRPSYRK) substrate assessed as remaining enzyme activity at 1 uM after 30 mins relative to control
[29] = molecular target: Serine/threonine-protein kinase Chk2 (Homo sapiens) (UniProt O96017); assay: Inhibition of human recombinant CHK2 expressed insect cells using CREBtide (CKRREILSRRPSYRK) substrate assessed as remaining enzyme activity at 1 uM after 15 mins relative to control
[30] = molecular target: Hepatocyte growth factor receptor (Homo sapiens) (UniProt P08581); assay: Inhibition of human recombinant c-Met kinase expressed insect cells using Ulight-CAGAGAIETDKEYYTVKD substrate assessed as remaining enzyme activity at 1 uM after 60 mins relative to control
[31] = molecular target: Ephrin type-A receptor 3 (Homo sapiens) (UniProt P29320); assay: Inhibition of human recombinant EphA3 kinase using Ulight-TK peptide substrate assessed as remaining enzyme activity at 1 uM after 60 mins relative to control

T1 sequence (Q5S007 whole entry): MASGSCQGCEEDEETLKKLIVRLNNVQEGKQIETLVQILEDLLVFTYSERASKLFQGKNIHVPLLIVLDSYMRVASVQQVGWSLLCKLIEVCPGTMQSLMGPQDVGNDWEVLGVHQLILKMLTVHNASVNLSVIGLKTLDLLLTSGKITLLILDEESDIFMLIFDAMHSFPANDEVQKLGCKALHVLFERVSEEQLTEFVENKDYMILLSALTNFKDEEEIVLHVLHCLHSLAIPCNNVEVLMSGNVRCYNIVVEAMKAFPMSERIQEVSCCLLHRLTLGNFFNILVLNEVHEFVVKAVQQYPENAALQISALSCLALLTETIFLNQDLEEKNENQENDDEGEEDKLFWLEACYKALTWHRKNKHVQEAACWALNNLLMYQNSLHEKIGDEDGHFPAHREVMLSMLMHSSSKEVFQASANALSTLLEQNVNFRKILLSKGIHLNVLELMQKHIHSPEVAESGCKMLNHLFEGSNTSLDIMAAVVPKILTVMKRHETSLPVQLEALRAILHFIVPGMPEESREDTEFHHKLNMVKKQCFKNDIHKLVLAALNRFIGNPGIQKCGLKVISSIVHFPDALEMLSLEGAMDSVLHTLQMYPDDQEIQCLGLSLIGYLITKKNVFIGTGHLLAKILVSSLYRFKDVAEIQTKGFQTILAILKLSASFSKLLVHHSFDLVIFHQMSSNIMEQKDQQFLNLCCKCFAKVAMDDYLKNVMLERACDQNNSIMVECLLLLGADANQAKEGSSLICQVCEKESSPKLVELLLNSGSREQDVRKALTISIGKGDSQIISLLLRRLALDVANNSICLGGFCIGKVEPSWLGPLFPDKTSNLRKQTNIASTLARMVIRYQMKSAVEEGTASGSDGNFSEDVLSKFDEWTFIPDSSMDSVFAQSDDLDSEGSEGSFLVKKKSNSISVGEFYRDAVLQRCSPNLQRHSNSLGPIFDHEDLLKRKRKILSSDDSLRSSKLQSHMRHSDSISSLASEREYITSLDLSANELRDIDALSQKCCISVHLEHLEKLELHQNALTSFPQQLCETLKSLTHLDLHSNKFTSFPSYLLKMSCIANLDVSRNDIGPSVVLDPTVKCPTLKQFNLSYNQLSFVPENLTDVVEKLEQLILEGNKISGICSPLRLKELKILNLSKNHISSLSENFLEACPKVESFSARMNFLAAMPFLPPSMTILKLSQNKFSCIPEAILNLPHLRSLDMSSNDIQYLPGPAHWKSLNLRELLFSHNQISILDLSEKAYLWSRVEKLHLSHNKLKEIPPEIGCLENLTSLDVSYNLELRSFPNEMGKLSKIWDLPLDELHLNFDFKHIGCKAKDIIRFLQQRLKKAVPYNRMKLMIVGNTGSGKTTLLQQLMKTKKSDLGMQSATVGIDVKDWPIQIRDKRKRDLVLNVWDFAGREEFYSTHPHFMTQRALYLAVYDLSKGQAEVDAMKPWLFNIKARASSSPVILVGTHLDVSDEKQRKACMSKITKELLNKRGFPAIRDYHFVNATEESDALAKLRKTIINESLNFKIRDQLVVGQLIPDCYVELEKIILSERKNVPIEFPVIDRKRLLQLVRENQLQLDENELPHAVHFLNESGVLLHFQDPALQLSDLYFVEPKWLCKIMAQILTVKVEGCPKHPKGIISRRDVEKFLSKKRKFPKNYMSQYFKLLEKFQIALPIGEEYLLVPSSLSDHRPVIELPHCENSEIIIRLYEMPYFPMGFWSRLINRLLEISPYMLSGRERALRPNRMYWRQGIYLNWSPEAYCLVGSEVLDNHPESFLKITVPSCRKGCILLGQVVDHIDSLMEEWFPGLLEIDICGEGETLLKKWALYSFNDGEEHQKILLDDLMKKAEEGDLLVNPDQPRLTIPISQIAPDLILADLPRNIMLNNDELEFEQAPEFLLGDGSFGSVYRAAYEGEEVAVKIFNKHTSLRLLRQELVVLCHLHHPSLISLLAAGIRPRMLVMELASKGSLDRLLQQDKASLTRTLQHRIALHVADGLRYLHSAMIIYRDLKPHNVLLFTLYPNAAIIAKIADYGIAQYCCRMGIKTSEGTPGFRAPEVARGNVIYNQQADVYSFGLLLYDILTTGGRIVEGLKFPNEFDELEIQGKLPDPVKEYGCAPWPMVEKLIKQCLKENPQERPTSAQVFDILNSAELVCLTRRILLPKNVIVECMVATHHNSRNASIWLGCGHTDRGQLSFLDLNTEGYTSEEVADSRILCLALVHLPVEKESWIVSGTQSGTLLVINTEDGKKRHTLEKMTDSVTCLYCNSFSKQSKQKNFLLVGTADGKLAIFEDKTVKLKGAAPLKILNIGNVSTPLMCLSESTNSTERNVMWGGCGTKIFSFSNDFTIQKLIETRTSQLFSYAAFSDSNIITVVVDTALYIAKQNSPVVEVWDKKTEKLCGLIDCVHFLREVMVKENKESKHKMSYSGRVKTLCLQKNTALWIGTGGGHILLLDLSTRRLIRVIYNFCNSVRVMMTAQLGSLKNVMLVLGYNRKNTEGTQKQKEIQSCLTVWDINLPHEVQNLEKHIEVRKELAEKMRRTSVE
Proto-oncogene tyrosine-protein kinase Src (Homo sapiens), sequence (P12931 2-536 limits assumed): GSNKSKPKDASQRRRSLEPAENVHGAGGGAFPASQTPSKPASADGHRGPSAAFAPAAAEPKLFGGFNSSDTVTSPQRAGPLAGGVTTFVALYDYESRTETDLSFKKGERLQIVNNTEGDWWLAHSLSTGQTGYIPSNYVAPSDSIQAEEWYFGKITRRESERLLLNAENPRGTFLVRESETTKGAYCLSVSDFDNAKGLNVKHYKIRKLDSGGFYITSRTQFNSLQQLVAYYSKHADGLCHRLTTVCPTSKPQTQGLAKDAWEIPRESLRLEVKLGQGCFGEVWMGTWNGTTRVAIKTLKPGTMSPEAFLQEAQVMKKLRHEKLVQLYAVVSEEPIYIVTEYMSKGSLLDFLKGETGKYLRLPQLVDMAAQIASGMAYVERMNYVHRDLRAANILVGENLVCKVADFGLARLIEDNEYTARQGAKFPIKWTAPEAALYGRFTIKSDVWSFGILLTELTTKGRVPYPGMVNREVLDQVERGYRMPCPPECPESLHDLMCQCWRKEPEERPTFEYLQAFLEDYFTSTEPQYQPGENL
Hepatocyte growth factor receptor (Homo sapiens), sequence (P08581 whole entry): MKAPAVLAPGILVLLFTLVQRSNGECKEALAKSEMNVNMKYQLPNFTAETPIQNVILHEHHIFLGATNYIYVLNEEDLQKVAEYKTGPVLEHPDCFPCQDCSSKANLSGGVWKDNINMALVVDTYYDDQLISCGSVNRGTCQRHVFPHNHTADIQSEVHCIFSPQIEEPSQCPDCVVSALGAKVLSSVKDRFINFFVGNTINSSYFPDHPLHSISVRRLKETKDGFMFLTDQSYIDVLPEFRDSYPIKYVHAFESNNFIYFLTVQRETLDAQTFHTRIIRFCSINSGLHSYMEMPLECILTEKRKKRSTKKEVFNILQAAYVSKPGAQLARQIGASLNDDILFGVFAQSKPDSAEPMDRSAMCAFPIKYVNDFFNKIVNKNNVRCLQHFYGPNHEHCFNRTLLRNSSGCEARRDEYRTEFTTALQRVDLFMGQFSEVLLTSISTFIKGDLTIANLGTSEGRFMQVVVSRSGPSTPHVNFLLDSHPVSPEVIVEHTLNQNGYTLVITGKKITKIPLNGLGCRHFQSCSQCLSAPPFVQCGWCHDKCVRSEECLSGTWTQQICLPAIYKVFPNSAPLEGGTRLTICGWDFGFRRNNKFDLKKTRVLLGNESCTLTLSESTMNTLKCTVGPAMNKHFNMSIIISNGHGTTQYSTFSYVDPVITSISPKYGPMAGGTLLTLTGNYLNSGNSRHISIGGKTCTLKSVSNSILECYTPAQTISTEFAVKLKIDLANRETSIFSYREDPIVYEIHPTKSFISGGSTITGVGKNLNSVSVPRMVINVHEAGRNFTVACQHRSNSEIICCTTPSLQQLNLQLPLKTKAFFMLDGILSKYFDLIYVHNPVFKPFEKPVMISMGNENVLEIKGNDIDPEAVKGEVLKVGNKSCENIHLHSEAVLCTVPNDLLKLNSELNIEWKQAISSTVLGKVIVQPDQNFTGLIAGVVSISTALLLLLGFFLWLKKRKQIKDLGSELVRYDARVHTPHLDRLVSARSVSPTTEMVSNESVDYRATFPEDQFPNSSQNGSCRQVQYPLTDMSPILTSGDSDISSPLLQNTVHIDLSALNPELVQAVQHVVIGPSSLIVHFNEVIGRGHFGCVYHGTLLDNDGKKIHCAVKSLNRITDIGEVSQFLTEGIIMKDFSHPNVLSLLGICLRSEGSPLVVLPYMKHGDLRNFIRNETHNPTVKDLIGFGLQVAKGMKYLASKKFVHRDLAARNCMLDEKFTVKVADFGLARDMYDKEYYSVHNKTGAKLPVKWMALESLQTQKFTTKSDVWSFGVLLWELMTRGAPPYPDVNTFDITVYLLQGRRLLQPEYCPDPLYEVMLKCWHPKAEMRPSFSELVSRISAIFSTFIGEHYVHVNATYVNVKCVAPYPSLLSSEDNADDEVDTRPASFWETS
Interleukin-1 receptor-associated kinase 4 (Homo sapiens), sequence (Q9NWZ3 whole entry): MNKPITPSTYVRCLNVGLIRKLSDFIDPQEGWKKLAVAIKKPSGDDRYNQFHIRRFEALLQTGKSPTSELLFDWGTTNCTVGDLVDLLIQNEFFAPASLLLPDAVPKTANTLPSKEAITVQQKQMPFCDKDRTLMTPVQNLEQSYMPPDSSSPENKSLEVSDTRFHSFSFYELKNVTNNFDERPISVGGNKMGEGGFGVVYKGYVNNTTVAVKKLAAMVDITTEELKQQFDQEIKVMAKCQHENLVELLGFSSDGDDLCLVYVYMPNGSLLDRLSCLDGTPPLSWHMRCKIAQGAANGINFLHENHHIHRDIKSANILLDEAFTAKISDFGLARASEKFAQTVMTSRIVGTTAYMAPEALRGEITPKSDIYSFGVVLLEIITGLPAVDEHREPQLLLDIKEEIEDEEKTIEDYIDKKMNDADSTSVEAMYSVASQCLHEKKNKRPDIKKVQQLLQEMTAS

## O=C1Nc2ccc(Cl)cc2/C1=C\c1ccccc1
[1]
  Activity: 16%
[2]
  Activity: 27%
[3]
  IC50: 10000 nM

## COc1cc(/C=C2/C(=O)Nc3ccc(Cl)cc32)ccc1OCCN1CCOCC1
[1]
  Activity: 9%
[2]
  Activity: 8%
[3]
  IC50: 163 nM

## CN(C)CCOc1ccc(/C=C2/C(=O)Nc3ccc(Cl)cc32)cc1
[1]
  Activity: 3%
[2]
  Activity: 22%
[3]
  IC50: 466 nM

## COc1c(C)cc(/C=C2/C(=O)Nc3ccc(Cl)cc32)cc1C
[3]
  IC50: 1500 nM

## O=C1Nc2ccc(Cl)cc2/C1=C\c1ccc(O)c(Br)c1
Danio rerio [4]
  Activity: Toxic
[5]
  mortality at 24 h, up to 30 µM: > 80%
[6]
  inhibition: 19%

## COc1cc(OCCN(C)C)ccc1/C=C1/C(=O)Nc2ccc(Cl)cc21
[1]
  Activity: 29%
[2]
  Activity: 62%

## CN[C@@H]1C[C@H]2O[C@@](C)([C@@H]1OC)n1c3ccccc3c3c4c(c5c6ccccc6n2c5c31)C(=O)NC4
[1]
  Activity: 2%
[2]
  Activity: 5%

## COc1cc(/C=C2/C(=O)Nc3ccc(Cl)cc32)ccc1OCCN(C)C
[1]
  Activity: 24%
[2]
  Activity: 26%

## O=C1Nc2ccc(Cl)cc2/C1=C\c1ccc(OCCN2CCOCC2)cc1
[1]
  Activity: 15%
[2]
  Activity: 37%
[3]
  IC50: 205 nM

## COc1cc(C(=O)N2CCC(N3CCN(C)CC3)CC2)ccc1Nc1ncc2c(n1)N(C)c1ccccc1C(=O)N2C
[1]
  Activity: 5%
[2]
  Activity: 13%

## COc1cc(/C=C2/C(=O)Nc3ccc(Cl)cc32)ccc1N1CCOCC1
[1]
  Activity: 33%
[2]
  Activity: 22%

## O=C1Nc2ccc(Cl)cc2/C1=C\c1ccc(O)cc1
[1]
  Activity: 8%
[2]
  Activity: 12%
[3]
  IC50: 12000 nM

## COc1ccc2c(c1)/C(=C\c1cc(Br)c(O)c(Br)c1)C(=O)N2
[3]
  IC50: 31 nM

## O=C1Nc2ccc(Cl)cc2/C1=C/c1cc(Br)c(O)c(Br)c1
[7]
  Activity: 90%
[8]
  Activity: 104%
[9]
  Activity: 97%
[10]
  Activity: 102%
[11]
  Activity: 83%
[12]
  Activity: 89%
[13]
  Activity: 103%
[14]
  Activity: 99%
[15]
  Activity: 83%
[16]
  Activity: 80%
[17]
  Activity: 92%
[18]
  Activity: 100%
[19]
  Activity: 101%
[20]
  Activity: 85%
[21]
  Activity: 91%
[22]
  mortality at 120 h, 30 µM: 40%
Danio rerio [23]
  Activity: Non-toxic
[24]
  Activity: 77%
[25]
  Activity: 87%
[26]
  Activity: 90%
[27]
  Activity: 95%
[28]
  Activity: 81%
[29]
  Activity: 87%
[30]
  Activity: 69%
[31]
  Activity: 101%
